A word on the MIC90: it is an inhibitory concentration at the 90% level, which refers to growth in some studies and to a panel of isolates in others. The term Kd denotes the concentration at which binding is half-saturated. Read a high Kd as lower affinity. In general, ED50 refers to the midpoint of the dose-response relation. What is called Ki is a measure of affinity in units of concentration, obtained from inhibition or displacement. Lower therefore signals tighter binding. As usually defined, the MIC is the least concentration at which growth counts as inhibited. Read a low MIC as greater potency.

Converted amounts (≈) assume the structure as drawn. The source made the active and inactive calls. The rule behind the calls is not given here.

This note sets out measurements from ChEMBL document CHEMBL4425098, “Thiolactomycin-Based Inhibitors of Bacterial β-Ketoacyl-ACP Synthases with in Vivo Activity” (J Med Chem, 2016).

For data set [1], the system named is Burkholderia pseudomallei. Briefly: Antibacterial activity against Burkholderia pseudomallei after 18 to 24 hrs by Alamar blue dye-based colorimetric assay. The format is functional.
Data set [2] deals with Staphylococcus aureus. Briefly: Antibacterial activity against methicillin-resistant Staphylococcus aureus BAA 1762 after 18 to 24 hrs by Alamar blue dye-based colorimetric assay. It counts as functional. On the technique in general: Alamar Blue is a resazurin reagent that responds to reducing activity.
Another data set concerns Yersinia pestis. Put plainly: Antibacterial activity against Yersinia pestis A1122 after 18 to 24 hrs by Alamar blue dye-based colorimetric assay. The format is functional.
The subject of data set [3] is Staphylococcus aureus. Briefly: Antibacterial activity against methicillin-resistant Staphylococcus aureus BAA 1762 infected in Swiss Webster mouse assessed as survival time at 100 mg/kg, sc administered 1 and 25 hrs post infection measured twice a day for 5 days. It counts as functional. The method in brief:
(§1)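 Mice made neutropenic with cyclophosphamide 4 days and 1 day before infection. MRSA BAA 1762 was given IP as 0.5 mL of 5×10⁷ cells/mL in BHI. Analogues in water/ethanol, or vancomycin in water, were dosed SC at 100 mg/kg/inj at 1 and 25 h post infection. Survival was checked every 12 h for 5 days, n=6–7 per group. Average survival time was compared with vehicle by one-tailed t test.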

For data set [4], the target named is T1, 3-oxoacyl-[acyl-carrier-protein] synthase 2 (Staphylococcus aureus, UniProt Q5TKS0).
T1 sequence (Q5TKS0 whole entry): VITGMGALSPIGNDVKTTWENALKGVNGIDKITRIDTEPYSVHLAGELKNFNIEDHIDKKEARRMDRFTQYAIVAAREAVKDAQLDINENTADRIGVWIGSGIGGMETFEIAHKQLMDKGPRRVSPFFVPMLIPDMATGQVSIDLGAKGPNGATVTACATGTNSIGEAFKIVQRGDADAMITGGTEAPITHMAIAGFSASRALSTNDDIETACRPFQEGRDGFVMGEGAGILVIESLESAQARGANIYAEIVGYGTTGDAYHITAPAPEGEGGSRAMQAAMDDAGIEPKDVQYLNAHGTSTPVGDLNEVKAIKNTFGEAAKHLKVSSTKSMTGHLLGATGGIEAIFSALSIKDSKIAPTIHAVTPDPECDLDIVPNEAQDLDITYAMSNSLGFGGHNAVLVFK
Briefly: Binding affinity to Staphylococcus aureus wild type FabF expressed in Escherichia coli BL21 (DE3) PlysS cells by intrinsic tryptophan fluorescence quenching-based fluorimetric method.

The subject of data set [5] is Klebsiella pneumoniae. Put plainly: Antibacterial activity against Klebsiella pneumoniae KPC2ST258 infected in Swiss Webster mouse assessed as survival time at 100 mg/kg, sc administered 1, 12 and 24 hrs post infection measured every 12 hrs for 7 days. It counts as functional. The essentials: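 K. pneumoniae KPC2ST258 was given IP as 5×10⁶ cfu in BHI broth. Drugs in saline/PEG400/ethanol (40/20/40) were injected SC at 100 mg/kg/inj at 1, 12 and 24 h post infection. Mice were checked every 12 h for 7 days, n=8–10 per group. Average survival time was compared with vehicle by one-tailed t test.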

The test system of data set [6] is Mycobacterium tuberculosis. Put plainly: Antibacterial activity against Mycobacterium tuberculosis H37Rv after 6 days by Alamar blue dye-based colorimetric assay. The format is functional. As to conditions: 144 h. The method in brief: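 M. tuberculosis H37Rv grown to early-mid log phase in Middlebrook 7H9 with 10% OADC and 0.05% Tween 80, added to 1:2 serial compound dilutions, and grown for 6 days at 37°C. Alamar blue then added for a further 24 h. MIC taken as the concentration preventing visible growth and Alamar blue reduction in all replicates.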

The subject of data set [7] is Staphylococcus aureus. Put plainly: Antibacterial activity against methicillin-sensitive Staphylococcus aureus RN4220 after 18 to 24 hrs by Alamar blue dye-based colorimetric assay. It counts as functional. The method in brief:
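Two-fold serial dilutions from 512 down to 0.25 μg/mL in CAMHB (microbroth dilution); incubated 37 °C for 18–24 h, then Alamar Blue added for a further 4 h. Absorbance read at 570 and 600 nm; percent growth reduction plotted against concentration, MIC90 from non-linear regression; growth and MICs confirmed by optical density.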

The next data set deals with Francisella tularensis. Put plainly: Antibacterial activity against Francisella tularensis LVS after 18 to 24 hrs by Alamar blue dye-based colorimetric assay. The format is functional.
In data set [8] the target is 3-oxoacyl-[acyl-carrier-protein] synthase 2 (Staphylococcus aureus, UniProt Q5TKS0, C165Q). Put plainly: Binding affinity to Staphylococcus aureus FabF C165Q mutant expressed in Escherichia coli BL21 (DE3) PlysS cells by intrinsic tryptophan fluorescence quenching-based fluorimetric method. The essentials: (§2)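 Kd by quenching of intrinsic tryptophan fluorescence (excitation 280 nm, emission 337 nm). Inhibitor stocks in DMSO or buffer were titrated into 1 μM His-tag-purified enzyme in 50 mM Tris-HCl, 150 mM NaCl, 1 mM DTT, pH 8.5. mtFabB was expressed in M. smegmatis MC²155; saFabF was expressed in E. coli BL21(DE3) pLysS.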

For data set [9], the system named is Staphylococcus aureus. Briefly: Antibacterial activity against methicillin-resistant Staphylococcus aureus BAA 1762 infected in sc dosed Swiss Webster mouse assessed as increase in survival rate administered 1 and 25 hrs post infection measured twice a day for 5 days. As to conditions: BAA 1762, sc. The format is functional. The essentials: as §1
For data set [10], the system named is Mycobacterium tuberculosis. Put plainly: Binding affinity to Mycobacterium tuberculosis wild type FabB expressed in Mycobacterium smegmatis MC2 155 by WaterLOGSY-based competition assay.
A short description of data set [11]: Binding affinity to Mycobacterium tuberculosis wild type FabB expressed in Mycobacterium smegmatis MC2 155 by intrinsic tryptophan fluorescence quenching-based fluorimetric method. The method in brief:
as §2

The next data set deals with THP-1. Put plainly: Cytotoxicity against human THP1 cells at < 100 ug/ml after 2 days by Alamar blue assay. The format is cell-based. As to conditions: thp-1, 48 h.
For data set [12], the system named is Staphylococcus aureus. Put plainly: Antibacterial activity against methicillin-resistant Staphylococcus aureus BAA 1762 infected in Swiss Webster mouse assessed as increase in survival rate at 100 mg/kg, sc administered 1 and 25 hrs post infection measured twice a day for 5 days relative to vehicle-treated control. The format is functional, organism-based. The method in brief: as §1

Data set [13] deals with Klebsiella pneumoniae. Put plainly: Antibacterial activity against Klebsiella pneumoniae KPC2ST258 after 18 to 24 hrs by Alamar blue dye-based colorimetric assay. The format is functional, organism-based.

For `C=C/C(C)=C/[C@@]1(C)SC(=O)C(C(=O)C(F)(F)F)=C1O`, in [1], the outcome was inactive. Further, the MIC90 was 64 µg/mL (≈ 219 µM) in the data set with Staphylococcus aureus [2]; above 250 µg/mL in the data set on Yersinia pestis; 100 µg/mL (≈ 342 µM) in data set [6]; above 64 µg/mL with Staphylococcus aureus [7]; 98.1 µg/mL (≈ 336 µM) in the data set on Francisella tularensis. Moreover, the figures for the MSD in the data set on Staphylococcus aureus [3] and in the data set with Klebsiella pneumoniae [5] were 3 days and 5.1 days, respectively. Also, the Kd worked out at 58.4 µM in data set [4] and 56.2 µM in data set [8]. Also, in the data set with Staphylococcus aureus [9], the ED50 was 125 mg/kg.

As to `C=C/C(C)=C/[C@@]1(C)SC(=O)C=C1OCC(=O)NCCNC(=O)OC(C)(C)C`, in data set [10], the outcome was inactive. Also, the MIC90 was above 64 µg/mL against Staphylococcus aureus [2], above 100 µg/mL in data set [6], above 64 µg/mL against Staphylococcus aureus [7] and 54 µg/mL (≈ 136 µM) in the data set with Francisella tularensis. The compound further registered a Ki in data set [11] above 200 µM.

Consider `CN[C@H](CC(C)C)C(=O)N[C@H]1C(=O)N[C@@H](CC(N)=O)C(=O)N[C@H]2C(=O)N[C@H]3C(=O)N[C@H](C(=O)N[C@H](C(=O)O)c4cc(O)cc(O)c4-c4cc3ccc4O)[C@H](O)c3ccc(c(Cl)c3)Oc3cc2cc(c3O[C@@H]2O[C@H](CO)[C@@H](O)[C@H](O)[C@H]2O[C@H]2C[C@](C)(N)[C@H](O)[C@H](C)O2)Oc2ccc(cc2Cl)[C@H]1O` [VANCOMYCIN], for which, in the data set with Staphylococcus aureus [3], the MSD is 5 days. Moreover, the ED50 in the data set with Staphylococcus aureus [9] is below 30 mg/kg.

In data set [1], `C=C/C(C)=C/[C@@]1(C)SC(=O)C(C)=C1O` [THIOLACTOMYCIN] came in with an MIC of 8 µg/mL (≈ 38 µM). In addition, in data set [10], the outcome was inactive. The MIC90 worked out at 75 µg/mL (≈ 357 µM) in the data set with Staphylococcus aureus [2]; 8 µg/mL (≈ 38 µM) in the data set on Yersinia pestis; 3.1 µg/mL (≈ 14.7 µM) in data set [6]; 75 µg/mL (≈ 357 µM) against Staphylococcus aureus [7]; 2.8 µg/mL (≈ 13.3 µM) with Francisella tularensis. Further, the Kd in [4] came out at 107 µM; in [8] it was 88 µM. The Activity entry in the data set on THP-1 is “Non-Toxic”. The MSD in the data set on Klebsiella pneumoniae [5] stood at 3.25 days. Also, the result in the data set on Staphylococcus aureus [12] was Active.

Regarding GENTAMICIN, the MSD in the data set with Klebsiella pneumoniae [5] turned out to be 6.2 days. Further, the MIC in the data set with Klebsiella pneumoniae [13] is below 1 µg/mL.
